Source: publication PMC5116011 (The Journal of antibiotics, 2016)
Converted amounts (≈) assume the structure as drawn. Like-named read-outs stand apart in the source and are kept apart here.

Experiments:
E. faecalis ATCC33186 = experiment: MIC, microbroth dilution in Mueller-Hinton broth; assay type: cell-based; conditions: Enterococcus faecalis, ATCC33186, read-out: MIC EF
In short: (§1)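 CLSI broth microdilution in cation-adjusted Mueller-Hinton broth. Inocula were grown from MH agar colonies in MH broth, with a final inoculum of 10^5 CFU/ml. Test compound final range was 200–0.2 µg/ml, incubated 37°C for 18–20 h. MIC was the lowest concentration preventing visible growth. Runs were at least duplicate, and the mean MIC was reported.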

S. pyogenes ATCC700294 = experiment: MIC, microbroth dilution in Mueller-Hinton broth; assay type: cell-based; conditions: Streptococcus pyogenes, ATCC700294, read-out: MIC SPy
In short: as §1

S. pneumoniae R6 = experiment: MIC, microbroth dilution in Mueller-Hinton broth; assay type: cell-based; conditions: Streptococcus pneumoniae, R6, read-out: MIC SP
In short: as §1

B. anthracis sterne = experiment: microbe, parasite or virus in culture; assay type: cell-based; conditions: Bacillus anthracis, read-out: MIC BA
B. subtilis ATCC23857 = experiment: MIC, microbroth dilution in Mueller-Hinton broth; assay type: cell-based; conditions: Bacillus subtilis, ATCC23857, read-out: MIC BS
In short: as §1

[1] = tested on: S. aureus -ATCC29213 (MSSA); experiment: MIC, microbroth dilution in Mueller-Hinton broth; assay type: cell-based; conditions: Staphylococcus aureus, read-out: MIC MSSA
In short: as §1

S. aureus NRS 70 (MRSA) = experiment: MIC, microbroth dilution in Mueller-Hinton broth; assay type: cell-based; conditions: Staphylococcus aureus, MRSA|NRS70, read-out: MIC MRSA
In short: as §1

E. coli BW25113 = experiment: MIC, microbroth dilution in Mueller-Hinton broth; assay type: cell-based, Escherichia coli; conditions: for MIC EC MH+BP/CCCP / MIC EC + / MIC EC: E. coli BW25113; for MIC EC MH+BP/CCCP: MH broth with 30 µg/ml 2,2′-bipyridyl and 50 µg/ml CCCP; for MIC EC +: with clavulanic acid (6µg/ml); for MIC: Escherichia coli, BW25113, read-out: MIC EC, E. coli BW25113; for MIC / MIC EC: Mueller-Hinton broth (Table 2)
[2] = tested on: E. coli BW25113 ΔtolC derivative JW5503-1; experiment: MIC, microbroth dilution in Mueller-Hinton broth; assay type: cell-based, Escherichia coli; conditions: for MIC: Escherichia coli
P. vulgaris ATCC 33420 = experiment: MIC, microbroth dilution in Mueller-Hinton broth; assay type: cell-based; conditions: Proteus vulgaris, ATCC33420, read-out: MIC PV
P. mirabilis ATCC 25933 = experiment: MIC, microbroth dilution in Mueller-Hinton broth; assay type: cell-based; conditions: Proteus mirabilis, ATCC25933, read-out: MIC PM
P. aeruginosa PA01 = experiment: MIC, microbroth dilution in Mueller-Hinton broth; assay type: cell-based, Pseudomonas aeruginosa; conditions: for MIC PA MH+BP/CCCP / MIC PA +: P. aeruginosa PA01; for MIC PA MH+BP/CCCP: MH broth with 30 µg/ml 2,2′-bipyridyl and 50 µg/ml CCCP; for MIC PA +: with clavulanic acid (6µg/ml); for MIC: Pseudomonas aeruginosa
[3] = tested on: E. coli BW25113 ΔampC derivative JW4111-2; assay type: cell-based, Escherichia coli; conditions: for MIC: Escherichia coli, BW25113, read-out: MIC ECΔampC −
[4] = tested on: E. coli ATCC 35218 (Low-level TEM-1); experiment: MIC with and without clavulanic acid; assay type: cell-based; conditions: for MIC ATCC 35218 (Low-level TEM-1) + CLV: with clavulanic acid (6 µg/ml)
In short: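 Mueller-Hinton broth microdilution per CLSI, run in parallel without and with the β-lactamase inhibitor clavulanic acid (6 µg/ml). MH-broth-grown inoculum was at 10^5 CFU/ml final, with test compound at 200–0.2 µg/ml final. Incubation was 37°C, 18–20 h, and the visible-growth endpoint was read. At least duplicate determinations; the mean MIC was reported.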

[5] = BW25113, read-out: MIC ECΔtolC MH
[6] = BW25113, read-out: MIC ECΔtolC MH+BP

Row | SMILES | MIC (E. faecalis ATCC33186) | MIC (S. pyogenes ATCC700294) | MIC (S. pneumoniae R6) | MIC (B. anthracis sterne) | MIC (B. subtilis ATCC23857) | MIC [1] | MIC (S. aureus NRS 70 (MRSA)) | MIC EC MH+BP/CCCP (E. coli BW25113) | MIC EC + (E. coli BW25113) | MIC (E. coli BW25113) | MIC ECΔtolC MH+BP/CCCP [2] | MIC ECΔtolC MH+CCCP [2] | MIC (P. vulgaris ATCC 33420) | MIC (P. mirabilis ATCC 25933) | MIC PA MH+BP/CCCP (P. aeruginosa PA01) | MIC PA + (P. aeruginosa PA01) | MIC (P. aeruginosa PA01; PA01, read-out: MIC PA) | MIC (P. aeruginosa PA01; PA01, read-out: MIC PA MH) | MIC (P. aeruginosa PA01; PA01, read-out: MIC PA MH+BP) | MIC (P. aeruginosa PA01; PA01, read-out: MIC PA MH+CCCP) | further results
1 | CC1(C)SC2C(NC(=O)C(NC(=O)C3=C(O)C(Cc4ccccc4)NC3=O)c3ccccc3)C(=O)N2C1C(=O)O (stereo not shown) [Compound 2781] | 25 µg/mL (≈ 44.3 µM) | 0.39 µg/mL (≈ 0.691 µM) | < 0.2 µg/mL | 3.13 µg/mL (≈ 5.54 µM) | 0.78 µg/mL (≈ 1.38 µM) | < 0.2 µg/mL | 25 µg/mL (≈ 44.3 µM) | 3.13 µg/mL (≈ 5.54 µM) | 6.25 µg/mL | 100 µg/mL (≈ 177 µM) | 1.56 µg/mL (≈ 2.76 µM) | 1.56 µg/mL (≈ 2.76 µM) | 6.25 µg/mL (≈ 11.1 µM) | 3.13 µg/mL (≈ 5.54 µM) | 1.56 µg/mL (≈ 2.76 µM) | 3.13 µg/mL | 12.5 µg/mL (≈ 22.1 µM) | 12.5 µg/mL (≈ 22.1 µM) | 6.25 µg/mL (≈ 11.1 µM) | 3.13 µg/mL (≈ 5.54 µM) | MIC ([2]; BW25113, read-out: MIC ECΔtolC): 3.13 µg/mL (≈ 5.54 µM); MIC [2, 5]: 3.13 µg/mL (≈ 5.54 µM); MIC [2, 6]: 3.13 µg/mL (≈ 5.54 µM); MIC (P. aeruginosa PA01; PA01, read-out: MIC PA −): 12.5 µg/mL (≈ 22.1 µM); MIC [3]: 6.25 µg/mL (≈ 11.1 µM); MIC ECΔampC + [3]: 3.13 µg/mL; MIC ([4]; Escherichia coli, ATCC35218, read-out: MIC ATCC 35218 (Low-level TEM-1) - CLV): > 200 µg/mL; MIC ATCC 35218 (Low-level TEM-1) + CLV [4]: 25 µg/mL
2 | CC1(C)SC2C(NC(=O)C(NC(=O)C3=C(O)C(Cc4ccc(F)cc4)NC3=O)c3ccccc3)C(=O)N2C1C(=O)O (stereo not shown) [Compound 2782] | 6.25 µg/mL (≈ 10.7 µM) | 0.78 µg/mL (≈ 1.34 µM) | 0.39 µg/mL (≈ 0.669 µM) | 3.13 µg/mL (≈ 5.37 µM) | 1.56 µg/mL (≈ 2.68 µM) | 0.39 µg/mL (≈ 0.669 µM) | 12.5 µg/mL (≈ 21.5 µM) | 3.13 µg/mL (≈ 5.37 µM) | 3.13 µg/mL | 25 µg/mL (≈ 42.9 µM) | 1.56 µg/mL (≈ 2.68 µM) | 1.56 µg/mL (≈ 2.68 µM) | 12.5 µg/mL (≈ 21.5 µM) | 12.5 µg/mL (≈ 21.5 µM) | 12.5 µg/mL (≈ 21.5 µM) | 12.5 µg/mL | 25 µg/mL (≈ 42.9 µM) | 25 µg/mL (≈ 42.9 µM) | 25 µg/mL (≈ 42.9 µM) | 12.5 µg/mL (≈ 21.5 µM) | MIC ([2]; BW25113, read-out: MIC ECΔtolC): 1.56 µg/mL (≈ 2.68 µM); MIC [2, 5]: 1.56 µg/mL (≈ 2.68 µM); MIC [2, 6]: 3.13 µg/mL (≈ 5.37 µM); MIC [3]: 6.25 µg/mL (≈ 10.7 µM); MIC ECΔampC + [3]: 3.13 µg/mL; MIC ATCC 35218 (Low-level TEM-1) + CLV [4]: 25 µg/mL
3 | CC1(C)SC2C(NC(=O)C(NC(=O)C3=C(O)CN(c4ccccc4)C3=O)c3ccccc3)C(=O)N2C1C(=O)O (stereo not shown) [Compound 2919] | 25 µg/mL (≈ 45.4 µM) | 0.78 µg/mL (≈ 1.42 µM) | < 0.2 µg/mL | 3.13 µg/mL (≈ 5.68 µM) | 1.56 µg/mL (≈ 2.83 µM) | 0.78 µg/mL (≈ 1.42 µM) | 50 µg/mL (≈ 90.8 µM) | 25 µg/mL (≈ 45.4 µM) | 50 µg/mL | 6.25 to 12.5 µg/mL (≈ 11.4 to 22.7 µM) | 1.56 µg/mL (≈ 2.83 µM) | 3.13 µg/mL (≈ 5.68 µM) | 25 µg/mL (≈ 45.4 µM) | 50 µg/mL (≈ 90.8 µM) | 12.5 µg/mL (≈ 22.7 µM) | 12.5 µg/mL | 50 µg/mL (≈ 90.8 µM) | 50 µg/mL (≈ 90.8 µM) | 50 µg/mL (≈ 90.8 µM) | 25 µg/mL (≈ 45.4 µM) | MIC EC (E. coli BW25113): 12.5 µg/mL (≈ 22.7 µM); MIC ([2]; BW25113, read-out: MIC ECΔtolC): 3.13 µg/mL (≈ 5.68 µM); MIC [2, 5]: 6.25 µg/mL (≈ 11.4 µM); MIC [2, 6]: 3.13 µg/mL (≈ 5.68 µM); MIC [3]: 12.5 µg/mL (≈ 22.7 µM); MIC ECΔampC + [3]: 6.25 µg/mL
4 | CC1(C)SC2C(NC(=O)C(NC(=O)C3=C(O)C(Cc4ccco4)NC3=O)c3ccccc3)C(=O)N2C1C(=O)O (stereo not shown) [Compound 3002] | 25 µg/mL (≈ 45.1 µM) | 0.39 µg/mL (≈ 0.703 µM) | 0.39 µg/mL (≈ 0.703 µM) | 3.13 µg/mL (≈ 5.64 µM) | 1.56 µg/mL (≈ 2.81 µM) | 0.78 µg/mL (≈ 1.41 µM) | 50 µg/mL (≈ 90.2 µM) | 1.56 µg/mL (≈ 2.81 µM) | 6.25 µg/mL | 6.25 to 12.5 µg/mL (≈ 11.3 to 22.5 µM) | 0.78 µg/mL (≈ 1.41 µM) | 1.56 µg/mL (≈ 2.81 µM) | 25 µg/mL (≈ 45.1 µM) | 1.56 µg/mL (≈ 2.81 µM) | 3.13 µg/mL (≈ 5.64 µM) | 3.13 µg/mL | 12.5 µg/mL (≈ 22.5 µM) | 12.5 µg/mL (≈ 22.5 µM) | 12.5 µg/mL (≈ 22.5 µM) | 6.25 µg/mL (≈ 11.3 µM) | MIC EC (E. coli BW25113): 6.25 µg/mL (≈ 11.3 µM); MIC (P. aeruginosa PA01; PA01, read-out: MIC PA −): 12.5 µg/mL (≈ 22.5 µM); MIC ECΔampC + [3]: 6.25 µg/mL
